High-throughput results from PubChem BioAssay.
FN deposition inh – fibronectin deposition inhibition. AH1F fibroblasts, Alexa488-fibronectin deposition fluorescence, overnight. inhibition, % at 12.6 µM. actives 0.086% (n = 350,000). AID 743247;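 active = mean inhibition across replicates of 30% or more, regardless of how many single replicates reach that level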;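 also: positive control wells lacked labelled fibronectin entirely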
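Assay system: AH1F fibroblasts assembling fluorescent fibronectin matrix; Amount: 10000 AH1F cells per well; Buffer or medium: DMEM, 2% serum; Probe or stimulus: Alexa488-fibronectin, 24 nM final in well; Doses: single compound dose, delivered by pin transfer; Incubation: 1 h adhesion, overnight exposure; Measured by: fluorescence 485/525 nm; Read-out: fibronectin deposition inhibition.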
Env fusion inh – HIV envelope-mediated fusion inhibition | AID 651610 | HeLa-JRFL Env/CEM21 cell fusion, luciferase | inhibition, % at 12.3 µM | actives 1.1% (n = 360,000);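 active = mean replicate inhibition score of at least 50 and every replicate individually at or above 50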;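 also: 0% = plate neutral controls and 100% = maraviroc near 300 nM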
INS-1E GSIS act – primary screen for activators of insulin secretion dependent on glucose, INS-1E cells, GLuc reporter luminescence | AID 743287 | INS-1E GLuc reporter insulin secretion, 2-3 h | activation, % at 16.6 µM | actives 0.61% (n = 370,000);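 active = lowest replicate activation of at least 40%, so every replicate reaches that level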;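 also: 0% = median of neutral control wells and 100% = median of IBMX positive control wells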
PDI inh – PDI (human) enzyme inhibition; PDI insulin aggregation turbidity, A650, 90 min; actives 0.052% (n = 350,000); AID 588391; P07237; inhibition, % at 10 µM;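 active = mean inhibition across replicates of 30% or more, whatever share of single replicates reach that level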
ERp5 inh – blocks human ERp5 reductase activity on insulin. Q15084. ERp5 insulin aggregation, absorbance 650 nm, 90 min. actives 0.05% (n = 350,000). inhibition, % at 9.99 µM;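 active = mean replicate inhibition above about 25%, with every replicate also reaching it, limit read from the data, passing the limit was not always enough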
Target sequence (Q15084 whole entry, looked up): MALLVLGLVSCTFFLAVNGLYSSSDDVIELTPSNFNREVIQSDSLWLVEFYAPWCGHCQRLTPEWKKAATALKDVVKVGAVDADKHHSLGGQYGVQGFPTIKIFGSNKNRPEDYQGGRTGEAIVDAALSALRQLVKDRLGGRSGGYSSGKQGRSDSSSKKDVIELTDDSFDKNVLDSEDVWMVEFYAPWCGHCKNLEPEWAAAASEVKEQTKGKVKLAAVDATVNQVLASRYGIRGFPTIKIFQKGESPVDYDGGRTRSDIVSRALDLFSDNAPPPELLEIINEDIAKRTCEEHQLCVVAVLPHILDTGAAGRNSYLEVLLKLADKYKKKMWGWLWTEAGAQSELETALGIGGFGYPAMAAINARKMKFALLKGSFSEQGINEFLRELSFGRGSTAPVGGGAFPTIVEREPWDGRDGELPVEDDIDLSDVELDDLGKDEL
The depositor's hits bear a star; ? = inconclusive; nt = no result shown; [ ] = another dose, or the depositor's remark. Shown are actives, neighbours in structure and some others; about 1.4% of the full set was active somewhere.

SMILES	FN deposition inh	Env fusion inh	INS-1E GSIS act	PDI inh	ERp5 inh
CC(C)Cc1cc(C(=O)O)c2ccccc2n1	nt	nt	-9.1	20.6	nt
O=C(C[C@@H]1C=C[C@H](NC(=O)CN2CCOCC2)[C@@H](CO)O1)NCCc1ccccc1	nt	7.6[16.7 µM]	7.6	nt	-5.0
CN(C)C(=O)[C@H]1[C@H](CO)[C@H]2Cn3c(ccc(-c4cccc(F)c4)c3=O)[C@H]2N1C(=O)c1cnccn1	nt	nt	8.2	nt	-2.5
O=C(C[C@H]1C[C@H]2c3cc(NS(=O)(=O)c4ccccc4)ccc3O[C@H]2[C@H](CO)O1)NC1CCCC1	4.0	nt	-10.4	nt	-5.3
COc1ccc(NC(=O)Nc2ccc3c(c2)C(=O)N([C@@H](C)CO)C[C@H](C)[C@H](CN(C)S(=O)(=O)c2ccc(OC)cc2)O3)cc1	nt	82.6*[16.7 µM]	0.7	nt	11.2
O=C(CNCC1CCCCC1)Nc1ccccc1N1CCCCC1	-1.2	74.7*	nt	-1.4	nt
C[C@@H]1CN([C@@H](C)CO)C(=O)c2cccc(NC(=O)C3CCCCC3)c2O[C@H]1CN(C)Cc1ccccc1	nt	62.6*[16.7 µM]	-11.9	nt	-2.9
COc1ccc(CN(C(=O)c2oc3ccccc3c2C)C2CCS(=O)(=O)C2)cc1OC (stereo not given)	nt	nt	11.2	10.8	nt
CCC[N+]1(CC#CCC(c2ccccc2)c2ccccc2)CCCCC1	3.7	74.2*	-40.4	0.4	-1.1
CCC(C)(C)c1ccc(OCCCC[n+]2cccc(C)c2C)c(C(C)(C)CC)c1	-1.6	99.2*	nt	17.6	nt
Cc1cc(C)nc(NS(=O)(=O)c2ccc(N/C=C\C(=O)c3ccc(Cl)cc3)cc2)n1	nt	nt	nt	4.9	nt
CCCC#Cc1cnc2c(c1)C(=O)N([C@H](C)CO)C[C@@H](C)[C@H](CN(C)C(=O)Cc1ccncc1)O2	nt	-10.7[16.7 µM]	-0.5	nt	4.5
CC(C)c1cc(C(C)C)n2nc(N)nc2n1	-3.6	-0.3	89.4*	9.6	1.7
O=C(C[C@H]1CC[C@@H](NC(=O)Nc2ccccc2F)[C@@H](CO)O1)NCc1ccc(Cl)cc1	11.4	59.5*[16.7 µM]	-27.7	nt	-1.5
CC[C@]12c3[nH]c4ccccc4c3CCN1C(=O)C(CC(=O)NCC13CC4CC(CC(C4)C1)C3)C[C@@H]2C(=O)N1CCN(C(=O)C2CC2)CC1 (stereo not given in full)	4.6	99.7*	-37.5	0.6	0.2
CO[C@@H]1CN(C)C(=O)c2cc(NC(=O)C3CC3)ccc2OC[C@H](C)N(C(=O)c2ccncc2)C[C@H]1C	-4.1	?	7.1	nt	-5.2
CCCCSc1nnc(CCCCCNC(=O)OC(C)(C)C)o1	-7.3	55.2*	nt	-0.6	nt
O=C1CSC(c2cccc(O)c2)N1Cc1ccccc1 (stereo not given)	1.7	4.8	41.9*	4.4	0.5
Cn1c(/C(C#N)=C/c2ccc(O)cc2)nc2ccccc21	-6.3	-69.2	42.0*	0.1	-6.7
C[C@H]1CN([C@@H](C)CO)C(=O)Cc2cc(NC(=O)CCCCCC(=O)Nc3ccccc3N)ccc2O[C@@H]1CN(C)S(=O)(=O)c1ccc(F)cc1	nt	-15.7[16.7 µM]	-4.0	nt	4.0
O=P(c1ccccc1)(c1ccccc1)C(O)c1ccccn1 (stereo not given)	-9.2	5.7	3.4	-6.5	-0.6
COc1ccc(Nc2ccc(C(F)(F)F)cc2[N+](=O)[O-])cn1	nt	59.3*	-0.4	-1.9	-3.8
Cc1[nH]nc(SCC(=O)NCCc2ccccc2)c1[N+](=O)[O-]	2.5	-1.2	-3.7	10.7	1.0
COc1ccc(S(=O)(=O)Nc2ccc3c(c2)C(=O)N([C@H](C)CO)C[C@H](C)[C@H](CN(C)C(=O)Nc2ccc4c(c2)OCO4)O3)cc1	-2.7	17.2[16.7 µM]	1.9	nt	nt
C[C@H]1CN([C@@H](C)CO)C(=O)c2c(c3ccccc3n2C)-c2ccccc2CO[C@H]1CN(C)C(=O)NC1CCCCC1	-24.0	42.9[16.7 µM]	12.9	nt	-5.4
SMILES	FN deposition inh	Env fusion inh	INS-1E GSIS act	PDI inh	ERp5 inh
O=S(=O)(c1ccc(F)cc1)N1CCN(c2ncccn2)CC1	3.2	-7.1	12.7	-3.0	2.8
CC(C)NC(=O)N(C)C[C@@H]1Oc2cc(-c3ccncc3)ccc2S(=O)(=O)N([C@H](C)CO)C[C@H]1C	3.4	-19.2[16.7 µM]	-8.8	nt	6.8
CCSc1nc2sc3c(c2c(=O)n1CC)CC(C)(C)OC3	nt	nt	nt	6.5	nt
COc1ccc(NC(=O)c2c(Nc3ccccc3)sc(C(=O)c3ccc(F)cc3)c2N)cc1	-0.5	90.6*	nt	3.8	nt
COc1ccc(C(O)c2nccc3cc(OC)c(OC)cc23)cc1OC (stereo not given)	-1.8	-1.8	82.8*	-2.2	-0.1
O=C(CN1C(=O)c2ccccc2S1(=O)=O)c1ccc2c(c1)OCCCO2	-1.2	90.7*	-5.7	-0.9	-0.1
COc1cccc(S(=O)(=O)N2CCCCN3[C@H](C2)[C@@H](c2ccc(C#CC4CC4)cc2)[C@@H]3CO)c1	nt	nt	-4.0	nt	-1.3
